≈ marks a conversion by molar mass, not a printed value.
Assays:
[1] = system: Mycoplasmoides gallisepticum; assay: Minimum inhibitory concentration measured against Mycoplasma gallisepticum K514 in the absence of extra copper; format: functional
Summary of the method: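 M. gallisepticum K514 grown in modified Adler medium (peptone, yeast extract, glucose, heat-inactivated horse serum, benzylpenicillin, phenol red, pH 8.0). No added copper. Compounds dissolved in DMSO (final 1.25%) and tested as serial 2-fold dilutions in duplicate, 3 nM to 100 μM. Tubes with 3 mL medium received 1 mL fresh culture and were held 24 h at 37 °C. MIC is the lowest concentration giving no indicator colour change.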

[2] = system: Mycoplasmoides gallisepticum; assay: Minimum inhibitory concentration measured against Mycoplasma gallisepticum K514 in the presence of extra copper; format: functional
Summary of the method: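 M. gallisepticum K514 grown in modified Adler medium (peptone, yeast extract, glucose, horse serum, benzylpenicillin, phenol red, pH 8.0) with CuSO4 at 40 μM final. Compounds in DMSO (1.25% final), serial 2-fold dilutions in duplicate over 3 nM–100 μM. 3 mL medium plus 1 mL fresh culture, incubated 24 h at 37 °C. MIC is the lowest concentration with no phenol-red colour change.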

CC[C@H]1OC(=O)C[C@@H](O)[C@H](C)[C@@H](O[C@@H]2O[C@H](C)[C@@H](O[C@H]3C[C@@](C)(O)[C@@H](O)[C@H](C)O3)[C@H](N(C)C)[C@H]2O)[C@@H](CC=O)C[C@@H](C)C(=O)/C=C/C(C)=C/[C@@H]1CO[C@@H]1O[C@H](C)[C@@H](O)[C@@H](OC)[C@H]1OC [TYLOSIN]
MIC [1]: 0.1 µM (≈ 0.0916 µg/mL)
MIC [2]: 0.1 µM

CUPRIC SULFATE
MIC [1]: 700 µM

CCCCCCCCCC(=O)Nc1ccc2ccc3cccnc3c2n1
MIC [1]: > 100 µM
MIC [2]: 0.37 µM

CCCCc1ccc2ccc3ccc(NC(=O)c4ccc(C)cc4)nc3c2n1
MIC [1]: > 100 µM
MIC [2]: 0.37 µM

CCCCc1ccc2ccc3ccc(NC(=O)c4ccc(Cl)cc4)nc3c2n1
MIC [1]: > 100 µM
MIC [2]: 0.75 µM

Nc1ccc2ccc3cccnc3c2n1
MIC [1]: > 100 µM
MIC [2]: 3.1 µM

O=C(Nc1ccc2ccc3cccnc3c2n1)c1ccc(Cl)cc1
MIC [1]: > 100 µM
MIC [2]: 0.023 µM

O=C(Nc1ccc2ccc3ccc(NC(=O)c4ccccc4)nc3c2n1)c1ccccc1
MIC [1]: > 100 µM
MIC [2]: 0.05 µM

COc1ccc(C(=O)Nc2ccc3ccc4cccnc4c3n2)cc1
MIC [1]: > 100 µM
MIC [2]: 0.046 µM

Nc1ccc2ccc3ccc(N)nc3c2n1
MIC [1]: > 100 µM
MIC [2]: 0.8 µM

O=C(Nc1ccc2ccc3cccnc3c2n1)c1ccc(Cl)c(Cl)c1
MIC [1]: > 100 µM
MIC [2]: 0.095 µM

Cc1ccc(C(=O)Nc2ccc3ccc4cccnc4c3n2)cc1
MIC [1]: > 100 µM
MIC [2]: 0.023 µM

O=C(Nc1ccc2ccc3cccnc3c2n1)c1ccccc1
MIC [1]: > 100 µM
MIC [2]: 0.023 µM

N=C(Nc1ccc2ccc3cccnc3c2n1)c1ccc(Cl)c(Cl)c1
MIC [1]: > 100 µM
MIC [2]: 0.2 µM

CCCCC(CC)C(=O)Nc1ccc2ccc3cccnc3c2n1 (configuration not stated)
MIC [1]: > 100 µM
MIC [2]: 0.23 µM

CCCCc1ccc2ccc3ccc(NC(=O)c4ccccc4)nc3c2n1
MIC [1]: > 100 µM
MIC [2]: 0.2 µM

N=C(Nc1ccc2ccc3cccnc3c2n1)c1ccc(Cl)cc1
MIC [1]: > 100 µM
MIC [2]: 0.2 µM

CCCCc1ccc2ccc3ccc(NC(=O)c4ccc(Cl)c(Cl)c4)nc3c2n1
MIC [1]: > 100 µM
MIC [2]: 1.5 µM

N=C(Nc1ccc2ccc3cccnc3c2n1)c1ccccc1
MIC [1]: > 100 µM
MIC [2]: 0.2 µM
